# Reference: ChEMBL document CHEMBL1125832, “Synthesis and dopaminergic activity of 3-substituted 1-(aminomethyl)-3,4-dihydro-5,6-dihydroxy-1H-2-benzopyrans: characterization of an auxiliary binding region in the D1 receptor” (J Med Chem, 1991)
# Tests used:
# Rattus norvegicus [1] = assay: (§1) Rat rotation experiments were conducted to evaluate rational behavior of the rats by administering at a dose of […] subcutaneously; format: functional
# Rattus norvegicus [2] = assay: (§2) Rat rotation experiments were conducted to evaluate rational behavior of the rats by administering at a dose of […] oral; format: functional
# Rattus norvegicus [3] = assay: as §1; format: functional; remark: listed apart in the source
# Rattus norvegicus [4] = assay: as §2; format: functional; remark: listed apart in the source
# Rattus norvegicus [5] = assay: as §1; format: functional; remark: listed apart in the source
# Rattus norvegicus [6] = assay: as §2; format: functional; remark: listed apart in the source
# [7] = target: T1, 5-hydroxytryptamine receptor 1A (Rattus norvegicus, UniProt P19327); assay: Binding affinity was evaluated by using [3H]8-OH-DPAT radioligand by using competitive binding assay on 5-hydroxytryptamine 1A receptor
# T1 sequence (P19327 whole entry): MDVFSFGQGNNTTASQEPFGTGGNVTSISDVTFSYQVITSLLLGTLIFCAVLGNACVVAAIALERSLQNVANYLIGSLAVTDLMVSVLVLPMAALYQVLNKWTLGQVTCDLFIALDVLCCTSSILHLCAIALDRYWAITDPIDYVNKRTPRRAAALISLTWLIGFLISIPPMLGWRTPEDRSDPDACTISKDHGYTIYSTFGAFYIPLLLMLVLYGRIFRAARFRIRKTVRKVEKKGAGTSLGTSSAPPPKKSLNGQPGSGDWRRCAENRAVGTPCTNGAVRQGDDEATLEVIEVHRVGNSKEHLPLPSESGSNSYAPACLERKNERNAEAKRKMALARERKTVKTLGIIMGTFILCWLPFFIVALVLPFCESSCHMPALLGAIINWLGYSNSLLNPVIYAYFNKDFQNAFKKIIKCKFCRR
# How it was run: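 Rat anterior cortex membranes, pelleted and preincubated 30 min at 37 °C in 50 mM Tris-HCl pH 7.7, 4 mM CaCl2, 10 μM pargyline. Label [3H]8-OH-DPAT, 800 pM final; nonspecific binding with 10 μM spiroxatrine. Ki derived from IC50 by Cheng-Prusoff; mean with SEM range.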
# Rattus norvegicus [8] = assay: Rat rotation experiments were conducted to evaluate rational behavior of the rats by administering at a dose of 20.0 umol/Kg subcutaneously; format: functional
# How it was run: (§3)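 Rats with unilateral 6-hydroxydopamine lesions of the nigrostriatal bundle. Compound given subcutaneously or orally at the stated dose. Net contralateral rotations counted over 2 h after dosing and reported as mean ± SEM; negative values indicate ipsilateral turning.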
# Rattus norvegicus [9] = assay: Rat rotation experiments were conducted to evaluate rational behavior of the rats by administering at a dose of 0.41 umol/Kg subcutaneously; format: functional; how it was run: as §3
# Rattus norvegicus [10] = assay: Rat rotation experiments were conducted to evaluate rational behavior of the rats by administering at a dose of 4.1 umol/kg subcutaneously; format: functional; how it was run: as §3
# Rattus norvegicus [11] = assay: Rat rotation experiments were conducted to evaluate rational behavior of the rats by administering at a dose of 0.2 umol/kg subcutaneously; format: functional; how it was run: as §3
compound,measurement,setting,value
C=CCNC[C@@H]1OC(C2CCCCC2)Cc2c1ccc(O)c2O (stereo partly specified),Activity,Rattus norvegicus [1],1056
CC(C)(C)C1Cc2c(ccc(O)c2O)[C@H](CN)O1 (stereo partly specified),Activity,Rattus norvegicus [2],689
same,Activity,Rattus norvegicus [3],671
same,Activity,Rattus norvegicus [4],932
same,Activity,Rattus norvegicus [5],661
same,Activity,Rattus norvegicus [6],176
same,Ki,[7],> 20 µM
NC[C@H]1O[C@@H](c2ccccc2)Cc2c1ccc(O)c2O,Activity,Rattus norvegicus [8],-24
NC[C@@H]1OC(c2ccccc2)Cc2c1ccc(O)c2O (stereo partly specified),Activity,Rattus norvegicus [9],192
same,Activity,Rattus norvegicus [10],1554
NC[C@@H]1O[C@H](c2ccccc2)Cc2c1ccc(O)c2O,Activity,Rattus norvegicus [11],348
